Results as given in article PMC4559355 (Journal of nuclear medicine : official publication, Society …, 2015).

Columns and labels:
[1] = Stability in phosphate-buffered saline; format: physicochemical; conditions: formulated in phosphate-buffered saline
Mouse serum stability = format: in vitro ADME; conditions: mouse serum 0.5 mL + radiotracer 12.5 µL (0.74 MBq), 37°C, 60 min, ethanol precipitation of serum proteins, HPLC
DX3puroβ6 (αvβ6 +) cells = experiment: Cell binding and internalization, DX3puroβ6 cells; format: cell-based; conditions: in vitro, ratio x:1
Method in brief: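 Radiolabelled tracer was incubated with DX3puroβ6 (αvβ6+) and DX3puro (αvβ6−) cells for 60 min, n = 4 per cell line and condition. Bound and internalized activity are each expressed as a fraction of total radioactivity, with SD. Uptake and internalization ratios are DX3puroβ6 over DX3puro values.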

[2] = tested on: DX3puroβ6 tumor (αvβ6-positive); experiment: Biodistribution, DX3puroβ6 xenograft tumor; format: in vivo, mouse; conditions: ratio x:1; for DX3puroβ6/DX3puro tumor uptake ratio: paired DX3puroβ6–DX3puro mouse model
Method in brief: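 Female athymic nude mice received subcutaneous DX3puro and DX3puroβ6 cells (3 × 10^6 each) on opposite flanks. Radiotracer in phosphate-buffered saline was given at 1.1–2.0 MBq/animal by tail-vein injection under 2% isoflurane. Mice were killed under 4% isoflurane at 1, 2 and 4 h (n = 3/time point). Tissues were rinsed and γ-counted; values are decay-corrected %ID/g, and ratios are taken from these.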

[3] = tested on: BxPC-3 tumor (αvβ6-positive); experiment: Biodistribution, BxPC-3 xenograft tumor; format: in vivo; conditions: BxPC-3 mouse model, ratio x:1
[4] = Biodistribution, nontumor organs; format: in vivo; conditions: female, athymic nude, mouse, iv, total radioactivity
DX3puroβ6 tumor = experiment: Radiotracer stability in DX3puroβ6 tumor; format: in vivo, mouse; conditions: tumor collected 1 h after injection, homogenized, ethanol precipitation, HPLC
Method in brief: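 Female athymic nude mice carried paired subcutaneous DX3puroβ6 and DX3puro xenografts (3 × 10^6 cells each, opposite flanks). After intravenous radiotracer, the DX3puroβ6 tumor was harvested at 1 h and homogenized. Proteins were removed by ethanol precipitation, and the supernatant was analysed by HPLC for intact radiotracer.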

BxPC-3 tumor = experiment: Radiotracer stability in BxPC-3 tumor; format: in vivo, mouse; conditions: tumor collected 1 h after injection, homogenized, ethanol precipitation, HPLC
Method in brief: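 BxPC-3 xenografts came from 3.5 × 10^6 cells injected subcutaneously in female athymic nude mice. Radiotracer was given intravenously. Tumor was excised 1 h later and homogenized. Proteins were precipitated with ethanol, and supernatant aliquots were analysed by HPLC for intact versus degraded radiotracer.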

[5] = HPLC analysis of urine metabolites; format: in vivo; conditions: mouse urine, ethanol precipitation
[6] = paired mouse model, throughout (1, 2 and 4 h)
[7] = gallbladder, stomach, intestine

| SMILES | Stable in phosphate-buffered saline (time) [1] [h] | Radiotracer remaining intact in mouse serum (Mouse serum stability) [%] | Internalization ratio for the DX3puroβ6–DX3puro cell pair (DX3puroβ6 (αvβ6 +) cells) | Uptake (binding) ratio for the DX3puroβ6–DX3puro cell pair (DX3puroβ6 (αvβ6 +) cells) | DX3puroβ6/DX3puro tumor uptake ratio ([2]; 1 h) | DX3puroβ6/DX3puro tumor uptake ratio ([2]; 4 h) | DX3puroβ6 tumor–to–blood ratio [2, 6] | BxPC-3–to–blood ratio ([3]; 4 h) | BxPC-3–to–liver ratio ([3]; 4 h) | BxPC-3–to–pancreas ratio [3] | tissue uptake at 1 h [4, 7] [%ID/g] | tissue uptake at 1 h ([4]; pancreas) [%ID/g] | tissue uptake at 4 h ([4]; pancreas) [%ID/g] | Apparent metabolic breakdown of radioactivity extracted from DX3puroβ6 tumor (DX3puroβ6 tumor) | Apparent breakdown of radioactivity extracted from BxPC-3 tumor (BxPC-3 tumor) | Minor new peak in urine HPLC (slightly longer retention time) [5] [%] | DX3puroβ6 tumor–to–DX3puro tumor ratio [2, 6] |
| --- | --- | --- | --- | --- | --- | --- | --- | --- | --- | --- | --- | --- | --- | --- | --- | --- | --- |
| CC(C)C[C@H](NC(=O)[C@H](CC(=O)O)NC(=O)CNC(=O)[C@H](CCCNC(=N)N)NC(=O)[C@H](CC(C)C)NC(=O)[C@H](CC(N)=O)NC(=O)[C@@H]1CCCN1C(=O)[C@@H](NC(=O)[C@H](C)NC(=O)[C@H](CC(N)=O)NC(=O)CCOCCOCCOCCOCCOCCOCCOCCOCCOCCOCCOCCOCCOCCOCCOCCOCCOCCOCCOCCOCCOCCOCCOCCOCCOCCOCCOCCOCCNC(=O)c1ccc(F)cc1)C(C)C)C(=O)N[C@@H](CCC(N)=O)C(=O)N[C@H](C(=O)N[C@@H](CC(C)C)C(=O)N[C@@H](C)C(=O)N[C@@H](CCC(N)=O)C(=O)N[C@@H](CCCCN)C(=O)N[C@H](C(=O)N[C@@H](C)C(=O)N[C@@H](CCCNC(=N)N)C(=O)N[C@H](C(=O)NCCOCCOCCOCCOCCOCCOCCOCCOCCOCCOCCOCCOCCOCCOCCOCCOCCOCCOCCOCCOCCOCCOCCOCCOCCOCCOCCOCCOCCC(N)=O)[C@@H](C)O)C(C)C)C(C)C [compound 5, ^18F-FBA-PEG28-A20FMDV2-PEG28] | ≥ 4 | 80 | 41 | 20 | 6.5 | 10.7 | greater than 4.5 | greater than 20 | greater than 20 | ≥ 9 | < 15 | 0.46 ± 0.07 | 0.25 ± 0.07 | less than 20% | less than 20% | 18 | – |
| CC(C)C[C@H](NC(=O)[C@H](CC(=O)O)NC(=O)CNC(=O)[C@H](CCCNC(=N)N)NC(=O)[C@H](CC(C)C)NC(=O)[C@H](CC(N)=O)NC(=O)[C@@H]1CCCN1C(=O)[C@@H](NC(=O)[C@H](C)NC(=O)[C@H](CC(N)=O)NC(=O)c1ccc(F)cc1)C(C)C)C(=O)N[C@@H](CCC(N)=O)C(=O)N[C@H](C(=O)N[C@@H](CC(C)C)C(=O)N[C@@H](C)C(=O)N[C@@H](CCC(N)=O)C(=O)N[C@@H](CCCCN)C(=O)N[C@H](C(=O)N[C@@H](C)C(=O)N[C@@H](CCCNC(=N)N)C(=O)N[C@H](C(=O)NCCOCCOCCOCCOCCOCCOCCOCCOCCOCCOCCOCCOCCOCCOCCOCCOCCOCCOCCOCCOCCOCCOCCOCCOCCOCCOCCOCCOCCC(N)=O)[C@@H](C)O)C(C)C)C(C)C [compound 4, ^18F-FBA-A20FMDV2-PEG28] | ≥ 4 | 76 | 9.4 | 7.1 | – | – | greater than 2 | – | – | – | < 15 | – | – | – | – | – | greater than 2.5 |
